Fewer inactive variants are shown than the library holds.

B1: tRNA (parent)
chain: GUUCCGUUGGCGUAAUGGUAACGCGUCUCCCUCCUAAGGAGAAGACUGCGGGUUCGAGUCCCGUACGGAACG

The variants in the data set derive from B1. As to the kind of experiment: yeast fitness relative to wild type (ratio to wild type); higher = fitter; tRNA-Arg(CCU), competitive growth, 37 C, YPD. The method in brief:
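Changes in genotype frequencies gave Darwinian fitness relative to wild type. Frequencies were read by 100-nucleotide paired-end sequencing of gene amplicons before and after pooled Saccharomyces cerevisiae strains, carrying tRNA-Arg(CCU) gene variants at the native locus, were competed in YPD at 37°C for 24 hours in six replicates. A genotype was kept only with ≥ 100 starting reads, and estimates < 0.5 were set to 0.5.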
For C29G C62A C66U, the yeast fitness was at most 0.5.
To C29G U35C A45U C60G G63C belongs 0.669; to C29G C31A C33G G41A A43G C61U, at most 0.5; to C29U A45U U54A, at most 0.5.
Turning to C29G G48A C55G A57G, the yeast fitness is at most 0.5.
As for C29G C49U U53C A57C C60G U64C G68U, the figure is at most 0.5.
To C29G A42U U47G A57C C61A belongs at most 0.5.
In the case of C29G C60G, the yeast fitness turned out to be 0.851.
As for C29G C33U A65C, the figure is 0.554; as for C29G C49G G50C A69U A70C, at most 0.5.
To C29G A37U G52A belongs 0.546.
To C29G U32C A36G C60A belongs at most 0.5; to C29U C49G G58C, at most 0.5.
For C29G C30G C34G C60A G67C, the yeast fitness is at most 0.5.
To C29U C31A C55U A57C belongs 0.62.
To C29G A45G A69C A70C belongs at most 0.5; to C29G A40U A65U, at most 0.5; to C29G G44C A45U U47A, at most 0.5.
To C29G A57U C60A belongs at most 0.5; to C29G C55U U59G, at most 0.5; to C29G C55A A65G, at most 0.5.
On to C29G C55G A57G A70C, for which the yeast fitness is at most 0.5.
On to C29G U35A G68C, for which the yeast fitness was at most 0.5.
As for C29U C34A A42U U47C, the figure is 0.64.
To C29U C30G A70C belongs 0.536; to C29G U32C C46U, at most 0.5; to C29G A43U A70U, 0.563.
For C29U A37C A40G A42U, the yeast fitness is at most 0.5.
To C29U A37C C55A G58A belongs at most 0.5; to C29G C31G U59A A69G, at most 0.5.
To C29U A37G G39C C49U belongs at most 0.5; to C29G C33U C34G U54A, 0.545; to C29U C34G, 0.603.
As for C29U C34U, the figure is 0.716.
Consider C29G U53A, for which the yeast fitness was 0.523.
As for C29G A42G C46A A57C, the figure is at most 0.5.
To C29G C49G U53G A57G belongs at most 0.5; to C29G A43C, 0.661; to C29G A43G, 0.785.
To C29U C30U U32C C55G G58A U64A belongs at most 0.5.
With C29U C34G A36C, the yeast fitness was at most 0.5.
For the variant C29G C30G C49A G56C C61U A69C, the yeast fitness stood at 0.717.
To C29G U35G C62U A69U belongs at most 0.5; to C29G C30G C46G, 0.521; to C29U A42C G67C, 0.505.
Turning to C29G U32G G38A U53C C66U, the yeast fitness was at most 0.5.
As for C29G A57C U59G, the figure is at most 0.5.
As for C29U C61G A65U, the yeast fitness is at most 0.5.
To C29G C33U A37G A40C A57C belongs at most 0.5; to C29G C31A G67A, 0.56; to C29U G39A C46A, 1.13.
To C29G A43U C46U belongs at most 0.5.
Regarding C29U C33G G44C, the yeast fitness was at most 0.5.
As for C29G C30G U32C A36U C60U C61U, the figure is 0.566.
To C29G C55U G67C belongs at most 0.5.
As for C29U C31G G44C, the yeast fitness is at most 0.5.
Regarding C29U A36U, the yeast fitness is 0.567.
To C29U A36C belongs 0.531.
To C29U A36G belongs 0.842.
As for C29G G41C A57U, the figure is at most 0.5; as for C29G C31U A43C G44C G68C, at most 0.5; as for C29U A42G U64C, 0.592.
For the variant C29G A40U, the yeast fitness came to 0.555.
To C29G A40C belongs 0.685; to C29U A40U A57G U64C, at most 0.5.
As for C29U C30U C61A, the figure is at most 0.5.
On to C29G A42C G52C U59A, for which the yeast fitness was at most 0.5.
As for C29G C33U U47C, the figure is at most 0.5.
Take C29G G50A A65U: the yeast fitness is at most 0.5.
Regarding C29U C34U G39A G58A C60U, the yeast fitness was at most 0.5.
To C29U C31U A57C C62U belongs 0.558; to C29G G38A A43U, 0.689.
To C29G G50C U53C belongs at most 0.5.
As for C29G U47C C49G C60G, the figure is 0.648.
In the case of C29G C55U A65G C66A, the yeast fitness is at most 0.5.
To C29U A43U C46A belongs 0.76; to C29G A37G C60U A69C, at most 0.5.
As for C29G C33G G52C, the figure is 0.579; as for C29G C33G A42C, 0.54; as for C29U G48C G50A, at most 0.5.
To C29U C33A G63C A65C C66A belongs at most 0.5.
As for C29U C30A G38A, the yeast fitness was at most 0.5.
Turning to C29U C33A C34U C46G C66U, the yeast fitness stood at 0.56.
Consider C29U A65C, for which the yeast fitness worked out at 0.751.
To C29U A65G belongs 0.934.
Take C29G G44A U64G: the yeast fitness is at most 0.5.
Take C29G G41C C66G G68A: the yeast fitness is 0.587.
C29G U47G C49G U54G: the yeast fitness is at most 0.5.
In the case of C29G G58A, the yeast fitness stood at 0.68.
For the variant C29U G38A G48C C66U, the yeast fitness is at most 0.5.
To C29U C61A belongs 0.611.
As for C29U C61G, the figure is 0.658; as for C29U A36C A57U, at most 0.5; as for C29G C34A C60A A69C, at most 0.5.
To C29G G44C belongs 0.755.
With C29U A37G C49U, the yeast fitness was 0.613.
To C29G U32A belongs 0.501; to C29G U32C, 0.563; to C29U A45C G67A, 0.536.
As for C29G A65G C66A, the figure is at most 0.5; as for C29G A36G C66G, at most 0.5; as for C29G C49G, 0.563.
As for C29G C49U, the figure is 0.718.
Take C29U C33A C34U C46G G52C: the yeast fitness is at most 0.5.
To C29U A42U C66A belongs 0.567; to C29G G52C, at most 0.5; to C29U A40G U47A C61U C62A A70G, at most 0.5.
As for C29G U35A, the figure is 0.582.
As for C29G U35C, the figure is 0.522.
On to C29G U35G, for which the yeast fitness was at most 0.5.
With C29G C55G A57G, the yeast fitness amounted to 0.593.
As for C29G A43G C49G, the figure is 0.532; as for C29G C34U G63A G67A A69G, at most 0.5; as for C29G U32G G38A G48C G67U A69C, at most 0.5.
Regarding C29U A70U, the yeast fitness is 0.827.
As for C29G U47G G63A A70U, the figure is at most 0.5; as for C29G C30G A57U A70G, 0.503; as for C29G C33U U47A C61U A69C, at most 0.5.
To C29U A37G A65U belongs at most 0.5; to C29G U32A C33U, at most 0.5; to C29U A36C C46U U53A, at most 0.5.
On to C29G G44U A65G, for which the yeast fitness was at most 0.5.
C29U A37G G48A G68C A69U: the yeast fitness was determined as 0.662.
Turning to C29U G48C G52A, the yeast fitness worked out at 0.591.
As for C29U A57G, the figure is 0.908; as for C29G C66U, 0.648; as for C29G C66A, 0.506.
With C29G C31G, the yeast fitness worked out at 0.695.
To C29G C31U belongs 0.68; to C29G C31A, 0.511; to C29G C61G C66G, 0.558.
As for C29U C46U C66U, the figure is 0.63; as for C29G C49U G68A, at most 0.5.
To C29G A42G G52C belongs 0.702; to C29U A37C A65C, at most 0.5.
For C29U C31G A37C G50A, the yeast fitness was at most 0.5.
As for C29G C31A A42C G67C, the yeast fitness came to 0.606.
As for C29U C31U A42C A69C, the figure is 0.673.
To C29G C31G C46G C55U belongs at most 0.5; to C29G C33U A45U, at most 0.5; to C29G G63C A70U, at most 0.5.
To C29U C49U U59A belongs at most 0.5; to C29G G50C, 0.607.
On to C29U C33U U54A G56A, for which the yeast fitness is at most 0.5.
Take C29U C60G C62U: the yeast fitness was found to be 0.546.
Turning to C29G C33A C34A A57U, the yeast fitness was determined as 0.54.
To C29U A36U C66G belongs at most 0.5; to C29G C31U A43C G44C A65U, 0.517; to C29G A69C, 0.628.
To C29G A69U belongs 0.771; to C29G C34A G39C, at most 0.5.
To C29G C34A A37G C60A belongs at most 0.5.
Turning to C29G C46A U59C, the yeast fitness amounted to 0.546.
As for C29G A45C G52A, the figure is at most 0.5.
To C29G C61A C62U belongs at most 0.5.
C29U C33U: the yeast fitness turned out to be 0.826.
On to C29G G50C C55U, for which the yeast fitness was at most 0.5.
To C29U A45U belongs 0.928.
Regarding C29U A45G, the yeast fitness was 0.98.
As for C29U C46G, the figure is 1.02; as for C29G A45C, 0.614.
To C29G C33U U47A G58A belongs at most 0.5; to C29U G44C G68A, 0.57.
As for C29G A45C A70G, the figure is 0.573; as for C29U C33G A40C A57G, at most 0.5; as for C29U A42U C61U C66A, at most 0.5.
As for C29G G48A C49U, the yeast fitness was at most 0.5.

The values above are taken from the RNAGym collection of RNA variant scans (doi:10.1126/science.aae0568).
